DNA FID counter-1: fluorescent intercalator displacement, NS3 helicase counter-screen; 0.17% of 290,000 active; inhibition, % at 7.9 µM; DNA fluorescent intercalator displacement, fluorescence; AID 1845;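 further: 0% = vehicle and 100% = reference compound; higher means more ethidium bromide displaced from hairpin DNA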
HCV NS3 hel inh: inhibitors of Hepatitis C virus NS3 helicase; 0.56% of 290,000 active; inhibition, % at 10.9 µM; NS3 helicase DNA unwinding, Cy5 molecular beacon fluorescence; AID 1800;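 active means inhibition above the mean of all tested compounds plus 3 SD, set per campaign, cut at about 35% in these data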;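 further: 0% = DMSO wells and 100% = thioflavine S control wells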
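assay system = NS3 helicase fragment of HCV | buffer or medium = MOPS pH 6.5, MgCl2, DTT, Tween20, BSA | timing = 60 min unwinding reaction at 25 °C after ATP addition | signal = Cy5 beacon fluorescence read at start and 1 h | read-out basis = % inhibition of unwinding | control set = low DMSO, high thioflavine S at 110 µM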
FGF22 binding: binders of recombinant human FGF22 by thermal shift. AID 651658. activity (Tm shift, normalised), % at 9.99 µM. 1.5% of 340,000 active. Q9HCT0. SYPRO orange fluorescence; percent of sucrose octasulfate shift, DMSO zero;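 active means mean Tm shift, scaled 0 neutral to 100 positive control, at about 1.3% or above, every replicate too, limit read from the data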
Target sequence (Q9HCT0 whole entry, looked up): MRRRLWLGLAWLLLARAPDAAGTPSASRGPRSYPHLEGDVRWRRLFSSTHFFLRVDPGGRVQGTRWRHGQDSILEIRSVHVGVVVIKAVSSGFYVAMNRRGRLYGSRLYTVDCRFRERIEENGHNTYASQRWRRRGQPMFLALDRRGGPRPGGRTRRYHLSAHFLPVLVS
EBNA-1 inhibitor: blocks EBNA-1 binding to DNA | EBNA-1 DNA binding, fluorescence polarization | inhibition, % at 14.8 µM | 0.34% of 300,000 active | AID 1950; in the data active means inhibition above about 28%
GRIN3A LBD mod: modulates the human NR3A ligand-binding domain | NR3A LBD differential scanning fluorimetry, Tm shift; 0% = protein alone, 100% = glycine-bound protein | Tm shift relative to glycine control, % at 25 µM | 2.5% of 340,000 active | AID 1259313;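 active means melting temperature shift of at least 10% of the positive control shift, at one fixed dose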
ZTA DNA inh: ZTA (EBV) inhibition in EBNA-1 counter-screen; AID 2234; P03206; inhibition, % at 11 µM; ZTA-DNA binding, fluorescence polarization; 0.15% of 320,000 active; in the data active means inhibition above about 33%
Target sequence (P03206 whole entry, looked up): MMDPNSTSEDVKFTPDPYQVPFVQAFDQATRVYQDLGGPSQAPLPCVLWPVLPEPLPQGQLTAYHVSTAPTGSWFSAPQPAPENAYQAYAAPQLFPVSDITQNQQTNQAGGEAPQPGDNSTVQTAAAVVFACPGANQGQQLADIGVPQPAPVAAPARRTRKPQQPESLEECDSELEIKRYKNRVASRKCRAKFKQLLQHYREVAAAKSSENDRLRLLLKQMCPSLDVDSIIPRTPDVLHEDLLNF
NS3 hel confirm: confirmation of Hepatitis C virus NS3 helicase inhibitors; shares compounds with HCV NS3 hel inh; NS3 helicase DNA unwinding, Cy5 molecular beacon fluorescence; inhibition, % at 10.9 µM; 31% of 1,600 active; AID 1943;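 active means inhibition above the mean of all tested compounds plus 3 SD, cutoff set per campaign, cut at about 36% in these data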
DNA FID counter-2: counter-screen for HCV NS3 helicase inhibitors: DNA intercalator displacement | inhibition, % at 7.9 µM | 4% of 1,600 active | DNA fluorescent intercalator displacement, fluorescence | shares compounds with HCV NS3 hel inh;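 further: 0% = vehicle and 100% = reference compound; higher means more displacement of ethidium bromide from the DNA hairpin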
DNA FID DR: DNA intercalator displacement in dose response | 120 tested, under 10 active | fluorescent intercalator displacement from DNA, fluorescence | shares compounds with HCV NS3 hel inh | IC50, µM; call rule not given here
* marks the source's active call; other numbers are inactive results; . = no result given. Most compounds without a hit are left out; they make up all but 3.6% or so of the library. Unless noted, no stated cut-off is given here; in the data, active means inhibition above about 37%; inactive means the rest.

SMILES	DNA FID counter-1	HCV NS3 hel inh	FGF22 binding	EBNA-1 inhibitor	GRIN3A LBD mod	ZTA DNA inh	NS3 hel confirm	DNA FID counter-2	others
CCc1cc2c(=O)n(Cc3ccco3)c(SCc3c(C)noc3C)nc2s1	-48	51*	.	7	-1	-4	48*	-30	DNA FID DR=>79
O=C(COC(=O)/C=C/c1ccco1)Nc1cccc([N+](=O)[O-])c1	-9	38*	1	18	1	1	-18	-5
Cc1ccc(NC(=O)CC2SC(=O)NC2=O)cc1 (configuration not stated)	-17	47*	.	5	2	5	-9	16
Cc1cccc(NC(=O)CC2Nc3cccc4cccc(c34)NC2=O)c1 (configuration not stated)	-12	45*	0	-10	-3	12	-26	14
O=C(Nc1cccc(C(F)(F)F)c1)c1cccnc1NCCO	-3	-4	0	8	0	-18	.	.
O=C(N/N=C/c1ccco1)c1cc(-c2ccc3ccccc3c2)n[nH]1	-13	1	.	-4	-9	23	.	.
Cc1ccc(C2C(C(=O)c3cc4ccccc4o3)=C(O)C(=O)N2c2cc(C)on2)cc1 (configuration not stated)	-37	65*	0	-4	-8	3	123*	-24	DNA FID DR=>79
Clc1ccc(C2Nc3cccc4cccc(c34)N2)cc1Cl	0	59*	0	-20	-1	-18	-22	25
C=CCNC(=S)NNC(=O)CSc1nc2ccccc2s1	-9	-3	0	-7	2	-6	.	.
O=C(C[C@H]1CC[C@@H](NC(=O)Cc2ccccn2)[C@@H](CO)O1)NCCc1ccccc1	.	.	0	.	.	.	.	.
O=C1C(=Cc2ccco2)C(=O)c2ccccc21	-22	50*	.	4	3	-6	-19	19
C[C@H]1CN([C@@H](C)CO)C(=O)c2cccc(NC(=O)c3ccncc3)c2O[C@@H]1CN(C)C(=O)Nc1ccc(F)cc1	.	.	0	.	.	.	.	.
COc1ccc2c(c1)CC/C(=C/c1ccco1)C2=O	-8	11	0	-3	1	-4	.	.
O=C(O)c1cccc(NC(=S)NC(=O)c2ccc3ccccc3c2)c1	-27	41*	0	15	2	1	58*	-7
Nc1c(C(=O)Nc2ccc(F)cc2)sc2nc(-c3ccco3)ccc12	-13	41*	.	5	5	19	-6	10
CCNC(=S)Nc1cc(C)ccn1	-2	-2	.	-3	-10	12	.	.
Cc1ccc(C)c(NC(=O)c2cc3c([nH]c4ccccc43)c(C)n2)c1	2	0	.	0	0	0	.	.
C[C@H]1CCCCO[C@@H](CN(C)Cc2ccc(C(=O)O)cc2)[C@@H](C)CN([C@@H](C)CO)C(=O)c2cc(NC(=O)Nc3ccccc3)ccc2O1	.	.	0	.	.	.	.	.
O=S(=O)(c1ccc(F)cc1)N1CC[C@@H]2[C@H](CO)Nc3ccc(C#CC4CCCCC4)cc3[C@@H]21	.	.	0	.	.	.	.	.
O=C(Cn1cc(C(=O)COc2ccccc2)c2ccccc21)NCc1ccco1	-20	44*	.	1	-3	6	-6	9
COc1ccc(OCC(=O)Nc2ccc3c(c2)nc(CCn2ccccc2=O)n3C)cc1	-55	45*	0	-7	0	-9	-16	-34
O=C(NC1CCCC1)C(c1ccncc1)N(CC1CCCO1)C(=O)Cn1nnc(-c2cccs2)n1 (configuration not stated)	-17	-21	.	-3	1	9	.	.
C=CCN=c1scc(-c2ccco2)n1/N=C/c1ccc(O)c(O)c1O	-19	40*	0	4	-1	1	-2	14
C[C@H](CO)N1C[C@H](C)[C@@H](CN(C)Cc2ccncc2)OCc2ccccc2-c2ccccc2C1=O	.	.	0	.	.	.	.	.
COC(=O)c1cc(N=Cc2c(O)c3ccccc3oc2=O)cc(C(=O)OC)c1	2	40*	.	-15	3	13	4	10
SMILES	DNA FID counter-1	HCV NS3 hel inh	FGF22 binding	EBNA-1 inhibitor	GRIN3A LBD mod	ZTA DNA inh	NS3 hel confirm	DNA FID counter-2	others
C[C@@H]1CN([C@H](C)CO)C(=O)c2cc(NS(=O)(=O)c3ccc(Cl)cc3)ccc2O[C@@H](C)CCCCO[C@@H]1CN(C)S(C)(=O)=O	.	.	0	.	.	.	.	.
Cn1nnnc1SCc1nc2scc(-c3ccc(Cl)cc3)c2c(=O)[nH]1	-8	42*	0	-2	1	-8	-17	1
CCCOc1ccc(/C(O)=C2\C(=O)C(=O)N(c3ccccn3)C2c2ccccc2F)cc1C (configuration not stated)	-38	47*	0	-10	-2	13	94*	-31	DNA FID DR=>79
CC1CCCCN1C(=O)Cn1cc(C(=O)c2ccco2)c2ccccc21 (configuration not stated)	-23	38*	.	-2	0	-1	-8	-24
C[C@H](CO)N1C[C@H](C)[C@@H](CN(C)C)Oc2ncc(C3=CCCC3)cc2C1=O	.	.	0	.	.	.	.	.
O=C1c2ccccc2CCC12OC2c1ccncc1 (configuration not stated)	.	.	0	.	.	.	.	.
CCC(C)(C(=O)NC1CCCCC1)N(Cc1ccco1)C(=O)c1ccc2c(c1)OCO2 (configuration not stated)	-37	36*	.	9	1	14	-3	-36
CCOC(=O)c1c(-c2ccccc2)csc1N1C(=O)Nc2ccccc2N1O	-31	47*	0	0	-2	3	72*	-12
C[C@@H]1CN([C@@H](C)CO)C(=O)c2cc(NS(=O)(=O)c3ccc(Cl)cc3)ccc2O[C@@H](C)CCCCO[C@@H]1CN(C)S(=O)(=O)c1ccc(Cl)cc1	.	.	0	.	.	.	.	.
C[C@@H]1CCCCO[C@@H](CN(C)Cc2ccc3c(c2)OCO3)[C@@H](C)CN([C@@H](C)CO)C(=O)c2cc(NC(=O)CCC(F)(F)F)ccc2O1	.	.	0	.	.	.	.	.

Screens (PubChem BioAssay)
